According to ChEMBL document CHEMBL4118097, “Selective Inhibitors of Dual Leucine Zipper Kinase (DLK, MAP3K12) with Activity in a Model of Alzheimer's Disease” (J Med Chem, 2017):
pKi: −log10 of the molar value.

Legend:
[1] = biological target: Serine/threonine-protein kinase Nek1 (Homo sapiens) (UniProt Q96PY6); experiment: Inhibition of recombinant full length GST-tagged human NEK1 expressed in baculovirus expression system at 1 uM by FRET assay relative to control
How it was run: (§1)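 Single-concentration screen at 1 μM in Life Technologies SelectScreen, across a 220-kinase panel. Z′-LYTE format measures phosphorylation of a labeled peptide by FRET. Results are reported as percent inhibition.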

[2] = biological target: NUAK family SNF1-like kinase 1 (Homo sapiens) (UniProt O60285); experiment: Inhibition of recombinant full length His-tagged human ARK5 expressed in baculovirus expression system at 1 uM by FRET assay relative to control
Homo sapiens = species: Homo sapiens; experiment: Binding affinity to KATP (unknown origin) receptor at 10 uM relative to control
How it was run: (§2)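 Broad radioligand-binding and enzyme screening panel covering 42 targets (biogenic amine and neuropeptide receptors, ion channels, neurotransmitter transporters, acetylcholinesterase). Single test concentration of 10 μM. Results expressed as binding relative to control, with a hit defined as >50% of control.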

[3] = biological target: Non-receptor tyrosine-protein kinase TYK2 (Homo sapiens) (UniProt P29597); experiment: Inhibition of recombinant N-terminal GST-tagged human TYK2 (833 to 1187 residues) expressed in baculovirus expression system at 1 uM by FRET assay relative to control; how it was run: as §1
[4] = biological target: MAP/microtubule affinity-regulating kinase 3 (Homo sapiens) (UniProt P27448); experiment: Inhibition of recombinant full length GST-tagged human MARK3 expressed in baculovirus expression system at 1 uM by FRET assay relative to control; how it was run: as §1
[5] = biological target: Serine/threonine-protein kinase MARK1 (Homo sapiens) (UniProt Q9P0L2); experiment: Inhibition of recombinant full Length GST-tagged human MARK1 expressed in baculovirus expression system at 1 uM by FRET assay relative to control; how it was run: as §1
[6] = biological target: Interleukin-1 receptor-associated kinase 4 (Homo sapiens) (UniProt Q9NWZ3); experiment: Inhibition of recombinant full length His-tagged human IRAK4 expressed in baculovirus expression system at 1 uM by FRET relative to control
[7] = biological target: Protein kinase C epsilon type (Homo sapiens) (UniProt Q02156); experiment: Inhibition of recombinant full length human PKCepsilon expressed in baculovirus expression system at 1 uM by FRET assay relative to control
[8] = biological target: Ephrin type-A receptor 8 (Homo sapiens) (UniProt P29322); experiment: Inhibition of recombinant GST-tagged human EphA8 cytoplasmic domain expressed in baculovirus expression system at 1 uM by FRET assay relative to control
How it was run: (§3)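 Single-point screen at 1 μM compound in a 220-kinase panel run by Life Technologies (SelectScreen). Z′-LYTE format: phosphorylation of a labeled peptide substrate read by FRET. Values are reported as percent inhibition.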

[9] = biological target: Cytoplasmic tyrosine-protein kinase BMX (Homo sapiens) (UniProt P51813); experiment: Inhibition of recombinant full length His-tagged human Bmx cytoplasmic domain expressed in Baculovirus expression system at 1 uM by FRET assay relative to control
[10] = biological target: Vascular endothelial growth factor receptor 3 (Homo sapiens) (UniProt P35916); experiment: Inhibition of recombinant GST-tagged human FLT4 cytoplasmic domain expressed in baculovirus expression system at 1 uM by FRET assay relative to control; how it was run: as §3
[11] = biological target: Adenosine receptor A2a (Homo sapiens) (UniProt P29274); experiment: Binding affinity to recombinant human A2A adenosine receptor at 10 uM relative to control; how it was run: as §2
[12] = biological target: Casein kinase I isoform gamma-1 (Homo sapiens) (UniProt Q9HCP0); experiment: Inhibition of CK1gamma1 (unknown origin) at 1 uM by FRET assay relative to control
[13] = biological target: Casein kinase I isoform delta (Homo sapiens) (UniProt P48730); experiment: Inhibition of CK1delta (unknown origin) at 1 uM by FRET assay relative to control
[14] = biological target: Mitogen-activated protein kinase kinase kinase 9 (Homo sapiens, UniProt P80192); experiment: Inhibition of recombinant human GST-tagged MLK1 expressed in baculovirus at 1 uM by FRET assay relative to control
[15] = biological target: Serine/threonine-protein kinase B-raf (Homo sapiens) (UniProt P15056); experiment: Inhibition of B-Raf (unknown origin) at 1 uM by FRET assay relative to control
[16] = biological target: High affinity nerve growth factor receptor (Homo sapiens, UniProt P04629); experiment: Inhibition of recombinant His-tagged human TrkA cytoplasmic domain (441 to 796 residues) expressed in baculovirus expression system at 1 uM by FRET assay relative to control; how it was run: as §1
[17] = biological target: Adenosine receptor A1 (Homo sapiens) (UniProt P30542); experiment: Binding affinity to recombinant human A1 adenosine receptor at 10 uM relative to control; how it was run: as §2
[18] = biological target: Beta-1 adrenergic receptor (Homo sapiens) (UniProt P08588); experiment: Binding affinity to recombinant human beta1 adrenergic receptor at 10 uM relative to control; how it was run: as §2
[19] = biological target: T1, Mitogen-activated protein kinase kinase kinase 12 (Homo sapiens, UniProt Q12852); experiment: Binding affinity to N-terminally GST-tagged wild type human DLK (1 to 520 residues) expressed in sf21 insect cells using N-terminally His-tagged MKK4 K131M as substrate after 60 mins in presence of ATP by TR-FRET assay
T1 sequence (Q12852 whole entry): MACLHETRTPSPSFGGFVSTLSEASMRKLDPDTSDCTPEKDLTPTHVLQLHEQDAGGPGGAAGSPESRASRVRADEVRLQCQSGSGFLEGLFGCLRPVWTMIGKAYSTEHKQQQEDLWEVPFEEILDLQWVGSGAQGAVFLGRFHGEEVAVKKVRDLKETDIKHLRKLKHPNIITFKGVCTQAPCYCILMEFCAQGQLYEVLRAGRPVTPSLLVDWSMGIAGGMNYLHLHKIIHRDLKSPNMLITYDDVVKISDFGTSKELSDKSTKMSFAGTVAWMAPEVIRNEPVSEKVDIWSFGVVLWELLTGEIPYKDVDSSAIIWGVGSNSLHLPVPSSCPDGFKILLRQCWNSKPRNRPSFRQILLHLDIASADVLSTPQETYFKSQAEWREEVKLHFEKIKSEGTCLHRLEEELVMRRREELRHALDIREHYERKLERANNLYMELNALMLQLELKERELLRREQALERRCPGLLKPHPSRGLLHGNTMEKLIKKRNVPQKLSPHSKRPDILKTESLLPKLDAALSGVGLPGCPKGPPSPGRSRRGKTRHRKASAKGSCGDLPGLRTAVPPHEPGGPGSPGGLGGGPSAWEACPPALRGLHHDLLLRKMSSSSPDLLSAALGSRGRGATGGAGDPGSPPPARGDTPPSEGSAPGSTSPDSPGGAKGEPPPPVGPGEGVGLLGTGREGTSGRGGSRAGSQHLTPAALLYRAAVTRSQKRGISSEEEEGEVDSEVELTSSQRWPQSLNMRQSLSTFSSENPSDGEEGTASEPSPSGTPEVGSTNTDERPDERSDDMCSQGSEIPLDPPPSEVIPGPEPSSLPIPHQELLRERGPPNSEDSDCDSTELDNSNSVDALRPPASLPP

Cytoplasmic tyrosine-protein kinase BMX (Homo sapiens), sequence (P51813 whole entry, the tested form may be a part): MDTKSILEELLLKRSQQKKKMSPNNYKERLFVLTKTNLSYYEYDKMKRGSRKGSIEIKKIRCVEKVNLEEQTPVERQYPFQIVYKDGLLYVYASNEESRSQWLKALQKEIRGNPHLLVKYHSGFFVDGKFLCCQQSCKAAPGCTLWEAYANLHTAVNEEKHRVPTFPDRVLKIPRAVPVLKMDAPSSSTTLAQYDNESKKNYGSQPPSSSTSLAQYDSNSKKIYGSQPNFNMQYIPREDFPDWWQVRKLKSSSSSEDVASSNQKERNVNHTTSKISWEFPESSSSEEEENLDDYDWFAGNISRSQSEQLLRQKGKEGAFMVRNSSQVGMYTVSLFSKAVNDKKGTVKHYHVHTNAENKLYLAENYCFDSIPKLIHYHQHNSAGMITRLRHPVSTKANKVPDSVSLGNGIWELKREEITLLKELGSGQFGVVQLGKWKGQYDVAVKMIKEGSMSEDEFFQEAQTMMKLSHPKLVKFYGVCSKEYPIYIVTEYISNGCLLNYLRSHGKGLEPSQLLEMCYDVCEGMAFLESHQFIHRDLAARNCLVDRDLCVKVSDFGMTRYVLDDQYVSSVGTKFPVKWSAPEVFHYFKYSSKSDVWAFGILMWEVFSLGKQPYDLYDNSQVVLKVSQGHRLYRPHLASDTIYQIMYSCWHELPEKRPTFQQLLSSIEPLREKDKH
Vascular endothelial growth factor receptor 3 (Homo sapiens), sequence (P35916 whole entry, the tested form may be a part): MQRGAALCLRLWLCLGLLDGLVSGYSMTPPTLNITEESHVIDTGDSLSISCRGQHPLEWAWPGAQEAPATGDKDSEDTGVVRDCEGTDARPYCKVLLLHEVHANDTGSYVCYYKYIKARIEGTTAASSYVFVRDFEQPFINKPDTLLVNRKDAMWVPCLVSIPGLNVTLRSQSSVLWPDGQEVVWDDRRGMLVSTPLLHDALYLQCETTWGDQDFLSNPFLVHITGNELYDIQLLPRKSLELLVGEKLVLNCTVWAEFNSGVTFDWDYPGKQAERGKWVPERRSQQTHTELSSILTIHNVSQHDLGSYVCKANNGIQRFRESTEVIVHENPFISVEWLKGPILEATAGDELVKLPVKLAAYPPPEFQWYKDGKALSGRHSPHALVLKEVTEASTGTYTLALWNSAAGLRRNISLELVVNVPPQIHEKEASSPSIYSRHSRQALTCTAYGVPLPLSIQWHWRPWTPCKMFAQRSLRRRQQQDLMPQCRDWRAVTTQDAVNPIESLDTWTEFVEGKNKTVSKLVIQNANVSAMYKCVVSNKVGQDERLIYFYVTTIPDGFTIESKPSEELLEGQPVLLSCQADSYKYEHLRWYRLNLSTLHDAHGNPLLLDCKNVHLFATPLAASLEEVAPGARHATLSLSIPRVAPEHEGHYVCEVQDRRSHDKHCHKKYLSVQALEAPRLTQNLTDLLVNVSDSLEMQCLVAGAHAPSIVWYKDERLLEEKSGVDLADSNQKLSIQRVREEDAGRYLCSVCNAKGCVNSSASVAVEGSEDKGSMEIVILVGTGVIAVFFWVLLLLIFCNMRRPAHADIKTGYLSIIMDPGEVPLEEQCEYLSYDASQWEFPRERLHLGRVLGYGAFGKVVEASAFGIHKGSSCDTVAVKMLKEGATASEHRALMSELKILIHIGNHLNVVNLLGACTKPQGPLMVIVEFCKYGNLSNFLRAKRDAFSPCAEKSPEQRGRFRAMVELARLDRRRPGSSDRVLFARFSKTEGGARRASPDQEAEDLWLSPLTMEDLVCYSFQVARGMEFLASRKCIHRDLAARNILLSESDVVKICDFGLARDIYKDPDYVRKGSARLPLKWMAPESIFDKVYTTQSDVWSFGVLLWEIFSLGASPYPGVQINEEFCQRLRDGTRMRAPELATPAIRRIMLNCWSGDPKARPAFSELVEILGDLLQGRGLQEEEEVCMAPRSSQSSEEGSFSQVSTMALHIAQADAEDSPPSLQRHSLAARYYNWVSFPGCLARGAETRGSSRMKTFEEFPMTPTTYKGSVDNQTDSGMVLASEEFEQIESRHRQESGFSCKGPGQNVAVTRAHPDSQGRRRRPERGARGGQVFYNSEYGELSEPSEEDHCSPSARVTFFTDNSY
High affinity nerve growth factor receptor, sequence (P04629 33-796 limits assumed): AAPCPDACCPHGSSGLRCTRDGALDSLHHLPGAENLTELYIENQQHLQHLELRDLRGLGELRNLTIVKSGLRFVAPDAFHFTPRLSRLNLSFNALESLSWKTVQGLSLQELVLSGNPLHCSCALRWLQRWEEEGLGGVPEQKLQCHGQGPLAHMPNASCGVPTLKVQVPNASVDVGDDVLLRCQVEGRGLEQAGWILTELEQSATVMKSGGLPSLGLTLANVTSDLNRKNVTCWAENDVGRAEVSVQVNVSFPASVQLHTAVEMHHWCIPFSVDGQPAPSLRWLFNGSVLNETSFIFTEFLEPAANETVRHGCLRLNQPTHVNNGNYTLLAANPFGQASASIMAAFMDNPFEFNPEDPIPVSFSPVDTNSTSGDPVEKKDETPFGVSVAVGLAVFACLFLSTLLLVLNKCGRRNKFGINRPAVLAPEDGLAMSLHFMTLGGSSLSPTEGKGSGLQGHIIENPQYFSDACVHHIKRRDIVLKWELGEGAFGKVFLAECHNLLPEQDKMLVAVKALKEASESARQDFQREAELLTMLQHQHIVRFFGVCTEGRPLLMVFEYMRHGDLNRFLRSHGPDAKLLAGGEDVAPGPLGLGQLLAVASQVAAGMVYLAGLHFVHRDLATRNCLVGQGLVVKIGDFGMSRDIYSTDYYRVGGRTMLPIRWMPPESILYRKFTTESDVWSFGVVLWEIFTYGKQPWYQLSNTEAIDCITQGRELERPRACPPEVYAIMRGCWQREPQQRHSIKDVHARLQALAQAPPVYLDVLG
Serine/threonine-protein kinase B-raf (Homo sapiens), sequence (P15056 whole entry, the tested form may be a part): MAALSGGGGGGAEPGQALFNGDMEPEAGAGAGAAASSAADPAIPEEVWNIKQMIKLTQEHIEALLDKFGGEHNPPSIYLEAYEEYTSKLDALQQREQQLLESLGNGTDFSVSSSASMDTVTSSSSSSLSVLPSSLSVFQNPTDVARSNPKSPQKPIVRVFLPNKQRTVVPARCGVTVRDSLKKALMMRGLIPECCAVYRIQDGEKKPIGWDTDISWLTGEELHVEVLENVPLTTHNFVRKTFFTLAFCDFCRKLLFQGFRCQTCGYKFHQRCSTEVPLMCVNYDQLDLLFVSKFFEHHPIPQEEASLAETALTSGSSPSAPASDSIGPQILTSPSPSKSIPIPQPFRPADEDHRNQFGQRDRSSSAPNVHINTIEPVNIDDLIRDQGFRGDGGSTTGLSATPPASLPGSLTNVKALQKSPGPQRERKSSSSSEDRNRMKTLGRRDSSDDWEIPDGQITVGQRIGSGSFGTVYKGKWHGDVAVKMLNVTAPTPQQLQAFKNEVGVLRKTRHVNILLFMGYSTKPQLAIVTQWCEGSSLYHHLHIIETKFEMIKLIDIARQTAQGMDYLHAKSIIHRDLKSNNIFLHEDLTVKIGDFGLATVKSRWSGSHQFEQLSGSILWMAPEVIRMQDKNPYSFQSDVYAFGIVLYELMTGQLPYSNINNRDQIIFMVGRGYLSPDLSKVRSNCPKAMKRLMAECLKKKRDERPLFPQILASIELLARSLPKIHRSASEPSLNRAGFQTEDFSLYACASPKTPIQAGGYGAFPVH
Interleukin-1 receptor-associated kinase 4 (Homo sapiens), sequence (Q9NWZ3 whole entry): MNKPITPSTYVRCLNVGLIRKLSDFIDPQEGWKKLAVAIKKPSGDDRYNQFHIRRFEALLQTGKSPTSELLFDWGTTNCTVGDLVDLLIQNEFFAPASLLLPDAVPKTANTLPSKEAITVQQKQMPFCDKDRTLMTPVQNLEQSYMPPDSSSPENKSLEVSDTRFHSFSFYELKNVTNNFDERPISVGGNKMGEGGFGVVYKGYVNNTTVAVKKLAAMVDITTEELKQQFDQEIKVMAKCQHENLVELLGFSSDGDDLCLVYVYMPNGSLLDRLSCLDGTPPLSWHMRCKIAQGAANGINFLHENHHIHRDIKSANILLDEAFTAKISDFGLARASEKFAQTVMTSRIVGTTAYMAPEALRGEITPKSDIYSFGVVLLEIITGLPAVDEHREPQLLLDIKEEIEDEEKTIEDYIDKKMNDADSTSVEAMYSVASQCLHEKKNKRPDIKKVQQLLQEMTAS
Adenosine receptor A1 (Homo sapiens), sequence (P30542 whole entry): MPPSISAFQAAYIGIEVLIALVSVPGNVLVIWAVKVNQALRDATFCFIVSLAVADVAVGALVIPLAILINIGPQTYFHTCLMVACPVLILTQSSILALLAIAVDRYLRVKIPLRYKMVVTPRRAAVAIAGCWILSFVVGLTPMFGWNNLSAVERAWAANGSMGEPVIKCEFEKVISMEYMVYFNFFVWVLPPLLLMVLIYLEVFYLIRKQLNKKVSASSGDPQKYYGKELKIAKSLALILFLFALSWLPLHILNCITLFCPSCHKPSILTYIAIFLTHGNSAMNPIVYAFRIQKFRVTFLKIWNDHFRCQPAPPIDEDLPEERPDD
Casein kinase I isoform gamma-1 (Homo sapiens), sequence (Q9HCP0 whole entry, looked up, canonical isoform): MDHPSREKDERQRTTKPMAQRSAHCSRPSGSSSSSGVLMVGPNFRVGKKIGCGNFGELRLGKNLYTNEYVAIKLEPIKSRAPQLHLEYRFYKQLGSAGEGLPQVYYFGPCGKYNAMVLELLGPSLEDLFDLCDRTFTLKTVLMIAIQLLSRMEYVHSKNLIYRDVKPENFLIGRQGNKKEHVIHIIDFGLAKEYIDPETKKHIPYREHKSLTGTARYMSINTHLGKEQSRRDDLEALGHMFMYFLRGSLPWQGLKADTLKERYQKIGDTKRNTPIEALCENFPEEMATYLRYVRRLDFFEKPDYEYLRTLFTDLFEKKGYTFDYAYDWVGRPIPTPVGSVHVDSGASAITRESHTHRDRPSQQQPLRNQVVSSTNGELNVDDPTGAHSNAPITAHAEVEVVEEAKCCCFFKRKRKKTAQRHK

| SMILES | inhibition [1] [%] | inhibition [2] [%] | Activity (Homo sapiens) [%] | inhibition [3] [%] | inhibition [4] [%] | inhibition [5] [%] | inhibition [6] [%] | inhibition [7] [%] | inhibition [8] [%] | inhibition [9] [%] | inhibition [10] [%] | Activity [11] [%] | inhibition [12] [%] | inhibition [13] [%] | inhibition [14] [%] | inhibition [15] [%] | inhibition [16] [%] | Activity [17] [%] | Activity [18] [%] | pKi [19] |
| --- | --- | --- | --- | --- | --- | --- | --- | --- | --- | --- | --- | --- | --- | --- | --- | --- | --- | --- | --- | --- |
| Nc1ncc(-c2cc([C@H]3[C@@H]4CN(C5COC5)C[C@@H]43)n(CC3CC3)n2)cc1C(F)(F)F | 3.6 | 29.1 | > 50 | 9.3 | 14.1 | 12.1 | 5.3 | -5 | 18.6 | 14.1 | 44.6 | > 50 | 2 | -0.3 | 28.5 | 1.8 | 56.1 | > 50 | > 50 | 8.40 |
| CC(C)n1nc(-c2cnc(N)c(OC(F)(F)F)c2)cc1[C@H]1[C@@H]2CN(C3COC3)C[C@@H]21 | 5.7 | 30.1 | > 50 | 10.7 | 16.8 | 11.4 | -1.3 | 1.9 | 8.7 | 7.8 | 22.1 | > 50 | 8.4 | 10 | -7.2 | 3.7 | 67.1 | > 50 | > 50 | 8.52 |
